Compound activity deposited in PubChem by several laboratories.
A selection: hits, their analogues and other compounds. The true share with any hit is near 2.3%.
NR2E3 ag-1 – NR2E3 (human) agonism | AID 2300 | Q9Y5X4 | inhibition of corepressor binding, % at 4.78 µM | 0.12% of 320,000 active | GST-NR2E3/biotin-RetCOR TR-FRET, 1536-well;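 active = percent inhibition above the cutoff of mean plus 3 SD of all tested compounds, set per screening campaign, cut at about 20% in these data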;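 also: 0% = DMSO wells and 100% = biotin wells as full block of FRET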
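Material: NR2E3–RetCOR corepressor complex | Quantity: 1.35 nM GST-tagged NR2E3 final | Schedule: 5 h at 4 °C | Replication: Singlicate compound wells | Reagent: RetCOR corepressor, biotinylated, 7 nM | Controls: Biotin wells as high control, 0.6% DMSO wells as low control | Signal: TR-FRET, Eu(K)-anti-GST donor, streptavidin-D2 acceptor, ex 340, em 617/671 nm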
CHT PAM – allosterically activates the human high affinity choline transporter | CHT-expressing cells, membrane potential dye, choline EC20; stronger effect = higher value; LV-AA mutant CHT in HEK293 cells | B-score at 10 µM | 0.49% of 310,000 active | AID 488977;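 active = initial fluorescence not abnormally high and integrated response B-score, plate-corrected, over 3 SD above library mean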
Target sequence (Q9GZV3 whole entry, looked up): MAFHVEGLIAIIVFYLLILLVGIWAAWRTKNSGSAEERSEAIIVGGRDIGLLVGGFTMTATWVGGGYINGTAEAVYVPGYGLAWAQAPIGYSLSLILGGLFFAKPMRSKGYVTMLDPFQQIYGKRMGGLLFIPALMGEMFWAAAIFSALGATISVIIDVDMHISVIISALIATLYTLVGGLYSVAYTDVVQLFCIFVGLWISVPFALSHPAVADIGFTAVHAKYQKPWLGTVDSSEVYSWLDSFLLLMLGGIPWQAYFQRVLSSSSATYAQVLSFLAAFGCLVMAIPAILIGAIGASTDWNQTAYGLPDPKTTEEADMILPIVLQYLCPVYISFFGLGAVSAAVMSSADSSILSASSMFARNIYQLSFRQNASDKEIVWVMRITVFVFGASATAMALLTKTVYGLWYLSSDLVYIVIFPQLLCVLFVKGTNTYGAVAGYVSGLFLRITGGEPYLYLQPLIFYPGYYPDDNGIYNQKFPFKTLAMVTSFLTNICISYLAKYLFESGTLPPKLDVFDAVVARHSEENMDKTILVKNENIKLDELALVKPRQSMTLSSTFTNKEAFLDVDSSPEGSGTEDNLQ
CHT inh – inhibitors of human choline transporter CHT | Q9GZV3 | CHT-expressing cells, membrane potential dye, choline response; stronger effect = lower value | B-score at 10 µM | 0.86% of 310,000 active;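 active = B-score over 3 SD under the library average, and starting fluorescence ratio not unusually high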;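 also: choline stimulus applied at its EC90 after an EC20 pre-addition; B-score computed on integrated fluorescence ratio after choline addition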
GalR3 antagonist – human GalR3 antagonism. HEK293 GalR3-CNG cAMP membrane potential fluorescence; galR3 body fused to GalR1 C-terminus. inhibition, % at 3 µM. 0.44% of 360,000 active. AID 651719;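 active = inhibition above the screen-wide average plus 3 SD, cut at about 13% in these data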;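 also: forskolin and galanin both at EC90 stimulate the cells; cAMP rise reported by CNG channel membrane potential dye signal; 0% = forskolin plus galanin with DMSO and 100% = forskolin alone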
NR2E3 ag-2 – human photoreceptor-specific nuclear receptor agonism; Q9Y5X4; 0.35% of 360,000 active; inhibition of corepressor binding, % at 3.98 µM; CHO-S Gal4-NCOR/VP16-NR2E3 two-hybrid, luciferase;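 active = inhibition above the mean of all tested compounds plus 3 SD, cut at about 70% in these data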;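 also: 0% = DMSO with NR2E3 transfected cells and 100% = cells lacking NR2E3 construct; higher means lower luciferase signal from less NR2E3 corepressor binding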
COUP-TFII inh – inhibitors of human COUP-TFII (NR2F2) | inhibition, % at 8.6 µM | HEK293T NGFI-A luciferase reporter, luminescence | 0.7% of 370,000 active;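 active = inhibition above a per-plate cutoff, mean inhibition of test wells between control levels plus 3 SD, cut at about 38% in these data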;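 also: cells cotransfected with COUP-TFII expression vector driving the NGFI-A reporter; 0% = median of COUP-TF2 test wells and 100% = reporter-only cells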
NR2E3 ag conf – confirmation of human NR2E3 agonists; shares compounds with NR2E3 ag-2; CHO-S mammalian two-hybrid NR2E3-NCOR, luciferase luminescence; inhibition, % at 3.98 µM; 51% of 2,300 active;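 active = average inhibition above a cutoff equal to the mean inhibition of all tested compounds plus one SD, cut at about 70% in these data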;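 also: 0% = DMSO in NR2E3 cells and 100% = DMSO in cells lacking NR2E3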
GAL4-VP16 luc – counter-screen for NR2E3 agonists: GAL4-VP16 reporter inhibitors | inhibition, % at 3.98 µM | 29% of 2,300 active | CHO-S GAL4-VP16 luciferase reporter, luminescence | shares compounds with NR2E3 ag-2;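 active = mean inhibition above a cutoff equal to the average over all tested compounds plus one standard deviation, cut at about 70% in these data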;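 also: luciferase from a UAS reporter driven by GAL4-VP16 transactivation; 0% = DMSO with VP16-transfected cells and 100% = DMSO with cells lacking VP16; higher means less reporter light so more repression of VP16 activity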
GalR3 conf – GalR3 (human) antagonism, confirmation | 59% of 1,600 active | HEK293 GalR3 CNG cAMP biosensor, membrane potential fluorescence; galR3 fused to GalR1 carboxy tail; challenged with forskolin and galanin at EC90 | shares compounds with GalR3 antagonist | inhibition, % at 3 µM;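 active = inhibition above the primary screen's cutoff, the mean inhibition of all screened compounds plus 3 SD, cut at about 13% in these data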;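 also: 0% = forskolin plus galanin and 100% = forskolin alone with DMSO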
CNG parental – parental cell agonism counter-screen for GalR3 antagonists; shares compounds with GalR3 antagonist; activation, % at 3 µM; 10% of 1,600 active; HEK293-CNG parental cells, cAMP membrane potential fluorescence; normalised: DMSO wells 0%, forskolin wells 100%; in the data active = activation above about 1.3%
Gal4-VP16 ctr – VP16 inhibition counter-screen for COUP-TFII; shares compounds with COUP-TFII inh; HEK293 Gal4-VP16 luciferase reporter, luminescence; inhibition, % at 8.5 µM; 25% of 2,500 active; AID 687007; in the data active = inhibition above about 13%
COUP-TFII conf – confirmation of human COUP-TFII (NR2F2) inhibitors. inhibition, % at 8.5 µM. HEK293 NGFI-A luciferase reporter, luminescence. shares compounds with COUP-TFII inh. 45% of 2,500 active;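 active = mean inhibition over three repeats above a set limit taken from the earlier primary screen, cut at about 38% in these data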;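 also: 100% = cells given the luciferase reporter alone without the COUP-TF2 vector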
The depositor's hits bear a star; i = inactive; x = no result shown.

SMILES	NR2E3 ag-1	CHT PAM	CHT inh	GalR3 antagonist	NR2E3 ag-2	COUP-TFII inh	NR2E3 ag conf	GAL4-VP16 luc	Gal4-VP16 ctr	COUP-TFII conf	others
Cc1nc2c(-c3ccccc3)cnn2c(N)c1-c1ccccc1	x	i	i	-8	74*	69*	55	-6	9	72*
O=C(CNc1cccc(S(=O)(=O)N2CCCC2)c1)Nc1ccc(C(F)(F)F)cc1	4	i	i	-5	60	40*	64	47	6	29
CC(C)(C)c1ccc(CC(=O)N2CCC2(C)C(=O)Nc2cnc3ccccc3c2)cc1 (stereo not given)	x	x	x	-8	67	41*	66	48	-5	12
O=C(C(=O)c1cc(Br)ccc1O)c1cc(Br)ccc1O	x	x	x	87*	99*	39*	100*	92*	7	10	GalR3 conf=44*;CNG parental=1
CC(C)CNc1cccc2c1S(=O)(=O)N(Cc1cn(Cc3ccc(F)cc3)nn1)Cc1ccccc1O2	x	x	x	x	x	4	x	x	x	x
O=C(CN(CCc1ccccc1)S(=O)(=O)c1ccc(Cl)s1)N1CCOCC1	x	x	x	x	x	17	x	x	x	x
N#Cc1cc2c(nc1SCC(=O)N1CCOCC1)CCCCC2	5	i	i	0	73*	53*	29	0	55*	77*
COc1ccccc1C(=O)NC1CCCCN(Cc2cccc(Cl)c2)C1=O (stereo not given)	x	x	x	x	x	-21	x	x	x	x
COc1ccc2c(c1OC)C(=O)N1c3ccccc3C(=O)N(c3ccc(F)cc3)C21 (stereo not given)	-2	i	i	-8	15	6	x	x	x	x
O=C(NC1CCCCN(Cc2cccc(C(F)(F)F)c2)C1=O)c1ccc(F)c(F)c1 (stereo not given)	x	x	x	x	x	10	x	x	x	x
COCCC1CCCCN1C(=O)c1cc(COc2ccc(-n3cncn3)cc2)on1 (stereo not given)	16	i	i	-4	105*	44*	95*	79*	1	41*
COc1cc(NC(=O)COc2cc(O)c3c(c2)OC(C)(C)CC3=O)cc(OC)c1OC	-1	i	i	45*	82*	81*	59	84*	3	81*	GalR3 conf=102*;CNG parental=0
COc1ccc(CC2C(=O)NC(C)C(=O)N(C)C3Cc4ccc(cc4)Oc4cc(ccc4O)CC(C(=O)NC(C)C(=O)NC(C)C(=O)N2C)N(C)C3=O)cc1 (stereo not given)	x	x	x	1	103*	88*	99*	96*	19*	82*
COc1ccc(CNS(=O)(=O)c2ccc3c(c2)CCN3C(=O)C2CCC2)cc1	-2	i	i	-1	51	-7	27	43	x	x
CCCn1c(=O)c2ccccc2n2c(SCC(=O)c3ccccc3)nnc12	-3	i	i	-8	-24	3	x	x	x	x
S=C1NCCc2ccc(Cl)cc2C1c1ccccc1 (stereo not given)	3	i	i	-8	61	17	43	21	x	x
O=C(O)COc1cccc(NC(=O)c2ccccc2)c1	4	i	i	-2	-6	4	x	x	x	x
O=C(CCCN1C(=O)/C(=C/c2ccccc2Cl)SC1=S)NNC(=O)c1cccnc1	-1	i	i	3	59	54*	-1	35	3	16
O=C(CSc1nnc(Cn2nnc3ccccc32)o1)N(Cc1ccc(Cl)cc1)c1ccccc1	5	i	i	97*	81*	72*	94*	81*	4	67*	GalR3 conf=102*;CNG parental=0
